According to ChEMBL document CHEMBL5505959, “Identification of 4-amino-2-Pyridones as new potent PCSK9 inhibitors: From phenotypic hit discovery to in vivo tolerability” (Eur J Med Chem, 2024):
The source made the active and inactive calls.

Key:
HepG2 [1] = experiment: Cytotoxicity against human HepG2 cells assessed as reduction in cell viability at 5 uM measured after 24 hrs by SRB assay relative to control; type: functional
In short: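 HepG2 seeded 8000 cells/well in complete MEM; next day medium replaced with 0.4 % FBS medium containing compound or DMSO control. Viability was read by sulforhodamine B assay after 24 h, with absorbance at 570 nm. Dose-response series used 6.25, 12.5, 25, 50 or 100 μM; newer analogues were tested at a fixed 5 μM. Data are mean ± SD of three independent experiments.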

HepG2 [2] = experiment: Downregulation of proPCSK9 level in human HepG2 cells by Western blot analysis; type: functional, cell-based
In short: (§1)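 HepG2 cells were treated overnight or for 24 h, alone or with simvastatin 40 μM. Lysates (1 % NP-40, 150 mM NaCl, 50 mM Tris-HCl pH 7.5) were loaded at 25 µg protein on 4–20 % SDS-PAGE. Blots were probed for proPCSK9, mature PCSK9 and LDLR, and densitometry was normalized to β-actin or GAPDH. Mean ± SD of three independent experiments.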

HepG2 [3] = experiment: Downregulation of mature PCSK9 level in human HepG2 cells by Western blot analysis; type: functional, cell-based; in short: as §1
HepG2 [4] = experiment: Induction of LDLR expression in human HepG2 cells by Western blot analysis; type: functional, cell-based; in short: as §1
[5] = Downregulation of PCSK9 mRNA level in human HepG2 cells at 5 uM by qRT-PCR analysis relative to control; type: functional
In short: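 Total RNA was taken from treated HepG2 cells for RT-qPCR of PCSK9, FAS and HMG-CoA reductase. Cycling was 50 °C 10 min, 95 °C 2 min, then 40 cycles of 95 °C 5 s and 60 °C 10 s. Relative quantification used ΔΔCt against 18S, corrected for primer efficiency. Mean ± SD of three independent experiments.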

HepG2 [6] = experiment: Downregulation of PCSK9 protein level in human HepG2 cells at 2.5 uM by Western blot analysis; type: functional, cell-based; in short: as §1
[7] = Inhibition of PCSK9 expression in human HepG2 cells at 5 to 10 uM by ELISA method relative to control; type: functional; settings: dose 5-10 µM
In short: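 Secreted PCSK9 was measured in HepG2 conditioned media with a human PCSK9 DuoSet sandwich ELISA. Media were centrifuged at 15000 rpm for 10 min and diluted before reading absorbance at 450 nm. Values were normalized to HepG2 total protein content. Mean ± SD of three independent experiments.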

HepG2 [8] = experiment: Inhibition of simvastatin induced PCSK9 level in human HepG2 cells at 2.5 to 5 uM by Western blot analysis; type: functional, cell-based; settings: dose 2.5-5 µM; in short: as §1
HepG2 [9] = experiment: Upregulation of LDLR/PCSK9 in human HepG2 cells at 2.5 to 5 uM in presence of simvastatin by Western blot analysis; type: functional, cell-based; settings: dose 2.5-5 µM
In short: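 HepG2 cells grown in MEM with 10 % FBS. Incubated overnight with test compound with or without simvastatin 40 μM (simvastatin dissolved in 0.1 M NaOH, pH 7.4). Lysates in 1 % NP-40 buffer; 25 µg protein run on 4–20 % SDS-PAGE. Immunoblotted for PCSK9 and LDLR, normalized to GAPDH by densitometry. Mean ± SD of three experiments, one-way ANOVA.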

[10] = Toxicity in C57BL/6 mouse assessed as effect on body weight at 40 mg/kg, sc measured after 7 days; type: organism-based; settings: in vivo, 168 h, time 7 day
In short: (§2)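 Male C57BL/6J mice, three months old, 26–30 g (n = 5–6/group), received daily sc injections of 40 mg/kg in Transcutol, 50 µl, for seven days. Controls were vehicle and SBC-115076 4 mg/kg. Readouts were daily body weight, open-field locomotion and modified SHIRPA, and gross organ inspection. Liver H&E cryosections were scored by two operators; plasma cholesterol by colorimetric assay, PCSK9 by ELISA.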

[11] = Toxicity in C57BL/6 mouse assessed as spontaneous locomotor activity at 40 mg/kg, sc measured after 7 days; type: organism-based; settings: in vivo, 168 h, time 7 day
In short: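 Open-field test in male C57BL/6J mice: 10 min free exploration of a 50 × 50 × 40 cm wooden chamber, with distance and speed tracked automatically. Basal sessions were run before dosing, then testing continued across daily 50 µl subcutaneous injections (40 mg/kg, Transcutol vehicle). Distance, mean speed and % time in corners and arena were recorded as part of a modified SHIRPA screen.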

[12] = Toxicity in C57BL/6 mouse assessed as effect on urination at 40 mg/kg, sc measured after 7 days; type: organism-based; settings: in vivo, 168 h, time 7 day; in short: as §2
[13] = Toxicity in C57BL/6 mouse assessed as defecations at 40 mg/kg, sc measured after 7 days; type: organism-based; settings: in vivo, 168 h, time 7 day; in short: as §2
[14] = Toxicity in C57BL/6 mouse assessed as tremor at 40 mg/kg, sc measured after 7 days; type: organism-based; settings: in vivo, 168 h, time 7 day
In short: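 General health of subcutaneously dosed C57BL/6J mice (40 mg/kg daily, Transcutol, seven days) was tracked with a modified SHIRPA screen covering phenotype, sensory and neuropsychiatric functions. Body weight was recorded daily as % change from the day −3 to −1 baseline.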

[15] = Toxicity in C57BL/6 mouse assessed as changes in fur sheen at 40 mg/kg, sc measured after 7 days; type: organism-based; settings: in vivo, 168 h, time 7 day; in short: as §2
[16] = Toxicity in C57BL/6 mouse assessed as abnormal secretion at 40 mg/kg, sc measured after 7 days; type: organism-based; settings: in vivo, 168 h, time 7 day; in short: as §2
[17] = Toxicity in C57BL/6 mouse assessed as effect on brain at 40 mg/kg, sc measured after 7 days by H and E staining based analysis; type: organism-based; settings: in vivo, 168 h, time 7 day
[18] = Toxicity in C57BL/6 mouse assessed as effect on spleen at 40 mg/kg, sc measured after 7 days by H and E staining based analysis; type: organism-based; settings: in vivo, 168 h, time 7 day
[19] = Toxicity in C57BL/6 mouse assessed as effect on liver at 40 mg/kg, sc measured after 7 days by H and E staining based analysis; type: organism-based; settings: in vivo, 168 h, time 7 day; in short: as §2
[20] = Toxicity in C57BL/6 mouse assessed as effect on kidney at 40 mg/kg, sc measured after 7 days by H and E staining based analysis; type: organism-based; settings: in vivo, 168 h, time 7 day
[21] = Toxicity in C57BL/6 mouse assessed as abnormal arrangements of hepatocyte at 40 mg/kg, sc measured after 7 days by histopathological analysis; type: organism-based; settings: hepatocytes, 168 h, time 7 day; in short: as §2
[22] = Toxicity in C57BL/6 mouse assessed as inflammatory cells infiltration at 40 mg/kg, sc measured after 7 days by histopathological analysis; type: organism-based; settings: in vivo, 168 h, time 7 day
In short: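 Male C57BL/6J mice, 3 months old, 26–30 g, given 40 mg/kg subcutaneously in 100 % Transcutol (vehicle group) for seven days. Killed 6 h after the last injection. Liver fixed in 4 % PFA, cryoprotected in 20 % sucrose and cut into 7 µm cryosections. Sections stained with hematoxylin/eosin and scored by two operators for hepatocyte arrangement, inflammatory infiltration and necrosis.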

[23] = Toxicity in C57BL/6 mouse assessed as cellular necrosis at 40 mg/kg, sc measured after 7 days by histopathological analysis; type: organism-based; settings: in vivo, 168 h, time 7 day; in short: as §2
[24] = Toxicity in C57BL/6 mouse assessed as reduction in ALT plasma level at 40 mg/kg, sc measured after 7 days by ELISA method; type: organism-based; settings: in vivo, 168 h, time 7 day
In short: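 Male C57BL/6J mice, 3 months old, dosed subcutaneously at 40 mg/kg daily for seven days in Transcutol. Killed under isoflurane 6 h after the final dose. Retro-orbital blood taken into EDTA and spun at 3000 rpm, 4 °C, 10 min. Plasma ALT measured by ELISA kit. Mean ± SEM, n = 5–6 per group.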

[25] = Toxicity in C57BL/6 mouse assessed as drug tolerance at 40 mg/kg, sc measured after 7 days; type: organism-based; settings: in vivo, 168 h, time 7 day; in short: as §2
[26] = Toxicity in C57BL/6 mouse assessed as effect on gut at 40 mg/kg, sc measured after 7 days by macroscopic analysis; settings: in vivo, 168 h
[27] = Toxicity in C57BL/6 mouse assessed as effect on plasma total cholesterol level at 40 mg/kg, sc measured after 7 days by biochemical assay; settings: in vivo, 168 h

Cc1cc(NCc2ccc(C(F)(F)F)cc2)cc(=O)n1Cc1ccc(C(F)(F)F)cc1
Non-Toxic: Activity [10] | Activity [11] | Activity [12] | Activity [13] | Activity [14] | Activity [15] | Activity [16] | Activity [17] | Activity [18] | Activity [19] | Activity [20] | Activity [21] | Activity [22] | Activity [23] | Activity [24] | Activity [25] | Activity [26] | Activity [27]
>95%: Activity (HepG2 [1])
active: Activity (HepG2 [2]) | Activity (HepG2 [3]) | Activity (HepG2 [4]) | Activity (HepG2 [6]) | inhibition (HepG2 [8]) | Activity (HepG2 [9])
100%: Activity [5] | inhibition (INH) [7]
